Measured values reported in ChEMBL document CHEMBL4689842, “EUbOPEN Chemogenomics Library wave 1” (2021).

Test system: HEK-293T
Assay: Multiplex assay against HEK293T;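 for Population Tubulin-Different-Phenotype (%): share of the cells with healthy nuclei that show this phenotype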
Type: toxicity, cell-based
Settings: human
How it was run: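 Live cells were stained at seeding with Hoechst33342, BioTracker Green Microtubule Cytoskeleton Dye, MitoTracker Red and Annexin V Alexa Fluor 680, then imaged on a CQ1 microscope at 37°C and 5% CO2 after compound addition. CellPathfinder machine-learning gating split cells into Hoechst high-intensity objects or normal cells. Normal cells were split into healthy, pyknosed or fragmented nuclei, and pyknosed cells into mitotic or apoptotic. Tubulin, mitochondrial-mass and membrane-permeability phenotypes are per cents of healthy-nucleus cells.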

[1] = 12 h, 1 µM, compound concentration 1 uM, replicate 1
[2] = 12 h, 1 µM, compound concentration 1 uM, replicate 2
[3] = 12 h, 10 µM, compound concentration 10 uM, replicate 1
[4] = 12 h, 10 µM, compound concentration 10 uM, replicate 2
[5] = 24 h, 1 µM, compound concentration 1 uM, replicate 1
[6] = 24 h, 1 µM, compound concentration 1 uM, replicate 2
[7] = 24 h, 10 µM, compound concentration 10 uM, replicate 1
[8] = 24 h, 10 µM, compound concentration 10 uM, replicate 2
[9] = 48 h, 1 µM, compound concentration 1 uM, replicate 1
[10] = 48 h, 1 µM, compound concentration 1 uM, replicate 2
[11] = 48 h, 10 µM, compound concentration 10 uM, replicate 1
[12] = 48 h, 10 µM, compound concentration 10 uM, replicate 2

## CC[C@H](C)C(=O)O[C@H]1C[C@@H](C)C=C2C=C[C@H](C)[C@H](CC[C@@H]3C[C@@H](O)CC(=O)O3)[C@H]21 [LOVASTATIN]
[1]
  Population Apoptotic (%): 48%
  Population Fragmented Nuclei (%): 22%
  Population Healthy Nuclei (%): 16%
  Population Hoechst High Intensity Objects (%): 14%
  Population Mitochondria Different-Phenotype (%): 68%
  Population Mitotic Cells (%): 51%
  Population Normal (%): 85%
  Population Pyknosed Nuclei (%): 60%
  Population Tubulin-Different-Phenotype (%): 28%
  Total Cell Count: 174
[2]
  Population Apoptotic (%): 7%
  Population Fragmented Nuclei (%): 4%
  Population Healthy Nuclei (%): 44%
  Population Hoechst High Intensity Objects (%): 4%
  Population Membrane Permeable-Phenotype (%): 4%
  Population Mitochondria Different-Phenotype (%): 11%
  Population Mitotic Cells (%): 92%
  Population Normal (%): 95%
  Population Pyknosed Nuclei (%): 50%
  Population Tubulin-Different-Phenotype (%): 9%
  Total Cell Count: 227
[3]
  Population Apoptotic (%): 47%
  Population Fragmented Nuclei (%): 8%
  Population Healthy Nuclei (%): 33%
  Population Hoechst High Intensity Objects (%): 14%
  Population Membrane Permeable-Phenotype (%): 1%
  Population Mitochondria Different-Phenotype (%): 89%
  Population Mitotic Cells (%): 52%
  Population Normal (%): 85%
  Population Pyknosed Nuclei (%): 57%
  Population Tubulin-Different-Phenotype (%): 39%
  Total Cell Count: 341
[4]
  Population Apoptotic (%): 10%
  Population Fragmented Nuclei (%): 5%
  Population Healthy Nuclei (%): 45%
  Population Hoechst High Intensity Objects (%): 3%
  Population Membrane Permeable-Phenotype (%): 4%
  Population Mitochondria Different-Phenotype (%): 21%
  Population Mitotic Cells (%): 89%
  Population Normal (%): 96%
  Population Pyknosed Nuclei (%): 49%
  Population Tubulin-Different-Phenotype (%): 16%
  Total Cell Count: 266
[5]
  Population Apoptotic (%): 50%
  Population Fragmented Nuclei (%): 30%
  Population Healthy Nuclei (%): 16%
  Population Hoechst High Intensity Objects (%): 19%
  Population Membrane Permeable-Phenotype (%): 4%
  Population Mitochondria Different-Phenotype (%): 52%
  Population Mitotic Cells (%): 50%
  Population Normal (%): 80%
  Population Pyknosed Nuclei (%): 52%
  Population Tubulin-Different-Phenotype (%): 32%
  Total Cell Count: 192
[6]
  Population Apoptotic (%): 8%
  Population Fragmented Nuclei (%): 3%
  Population Healthy Nuclei (%): 65%
  Population Hoechst High Intensity Objects (%): 3%
  Population Membrane Permeable-Phenotype (%): 6%
  Population Mitochondria Different-Phenotype (%): 13%
  Population Mitotic Cells (%): 91%
  Population Normal (%): 96%
  Population Pyknosed Nuclei (%): 30%
  Population Tubulin-Different-Phenotype (%): 20%
  Total Cell Count: 287
[7]
  Population Apoptotic (%): 38%
  Population Fragmented Nuclei (%): 12%
  Population Healthy Nuclei (%): 37%
  Population Hoechst High Intensity Objects (%): 17%
  Population Membrane Permeable-Phenotype (%): 1%
  Population Mitochondria Different-Phenotype (%): 73%
  Population Mitotic Cells (%): 61%
  Population Normal (%): 82%
  Population Pyknosed Nuclei (%): 50%
  Population Tubulin-Different-Phenotype (%): 37%
  Total Cell Count: 349
[8]
  Population Apoptotic (%): 14%
  Population Fragmented Nuclei (%): 4%
  Population Healthy Nuclei (%): 57%
  Population Hoechst High Intensity Objects (%): 4%
  Population Membrane Permeable-Phenotype (%): 6%
  Population Mitochondria Different-Phenotype (%): 17%
  Population Mitotic Cells (%): 85%
  Population Normal (%): 95%
  Population Pyknosed Nuclei (%): 37%
  Population Tubulin-Different-Phenotype (%): 20%
  Total Cell Count: 320
[9]
  Population Apoptotic (%): 49%
  Population Fragmented Nuclei (%): 29%
  Population Healthy Nuclei (%): 28%
  Population Hoechst High Intensity Objects (%): 15%
  Population Membrane Permeable-Phenotype (%): 2%
  Population Mitochondria Different-Phenotype (%): 42%
  Population Mitotic Cells (%): 50%
  Population Normal (%): 84%
  Population Pyknosed Nuclei (%): 41%
  Population Tubulin-Different-Phenotype (%): 40%
  Total Cell Count: 205
[10]
  Population Apoptotic (%): 3%
  Population Fragmented Nuclei (%): 6%
  Population Healthy Nuclei (%): 81%
  Population Hoechst High Intensity Objects (%): 3%
  Population Membrane Permeable-Phenotype (%): 7%
  Population Mitochondria Different-Phenotype (%): 4%
  Population Mitotic Cells (%): 96%
  Population Normal (%): 96%
  Population Pyknosed Nuclei (%): 11%
  Population Tubulin-Different-Phenotype (%): 20%
  Total Cell Count: 588
[11]
  Population Apoptotic (%): 42%
  Population Fragmented Nuclei (%): 17%
  Population Healthy Nuclei (%): 37%
  Population Hoechst High Intensity Objects (%): 19%
  Population Membrane Permeable-Phenotype (%): 2%
  Population Mitochondria Different-Phenotype (%): 46%
  Population Mitotic Cells (%): 57%
  Population Normal (%): 80%
  Population Pyknosed Nuclei (%): 45%
  Population Tubulin-Different-Phenotype (%): 39%
  Total Cell Count: 384
[12]
  Population Apoptotic (%): 8%
  Population Fragmented Nuclei (%): 5%
  Population Healthy Nuclei (%): 72%
  Population Hoechst High Intensity Objects (%): 4%
  Population Membrane Permeable-Phenotype (%): 6%
  Population Mitochondria Different-Phenotype (%): 5%
  Population Mitotic Cells (%): 91%
  Population Normal (%): 95%
  Population Pyknosed Nuclei (%): 21%
  Population Tubulin-Different-Phenotype (%): 24%
  Total Cell Count: 484
